The values that follow come from ChEMBL document CHEMBL1123764, “Long-acting angiotensin II inhibitors containing hexafluorovaline in position 8” (J Med Chem, 1987).

For assay [1], the species on record is Oryctolagus cuniculus. Put plainly: Antagonism determined in rabbit aorta against AII. As to conditions: read-out: pA2 (converted). It counts as functional.
The species entered for assay [2] is Rattus norvegicus. The experiment in a line: Antagonism determined in rat stomach against AII. In kind it is functional. To be noted: read-out: pA2 (converted).
For assay [3], the species on record is Rattus norvegicus. Put plainly: Dose required to produce(to produce 25% maximal response) In vitro agonistic activity against angiotensin II in rat stomach. In kind it is functional. The gist of the method: (§1)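 Isolated rabbit aorta or rat stomach strips were used. Agonist activity (%) is the AII dose producing 25% of maximal response divided by the analogue dose producing the same response. Each value comes from 3 experiments.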

For assay [4], the species on record is Oryctolagus cuniculus. Put plainly: Dose required to produce(to produce 25% maximal response) In vitro agonistic activity against angiotensin II in rabbit aorta. It counts as functional. The procedure, abridged: as §1
The species entered for assay [5] is Rattus norvegicus. Put plainly: Time course for AII (6 ng) induced pressor response in rats to return to 50% of pretreatment level after a bolus injection of 1 microg. It counts as functional, organism-based. The procedure, abridged: (§2)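 Female Wistar rats were anesthetized with pentobarbital sodium (30 mg/kg), vagotomized, cannulated in the carotid artery and femoral vein, and given pentolinium tartrate (5 mg/200 g). After a bolus injection of inhibitor, 6 ng AII was injected at 15-min intervals while blood pressure was recorded by transducer. The read-out is the time for the pressor response to recover to 50% of pretreatment.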

The species named for assay [6] is Rattus norvegicus. Put plainly: Time course for AII (6 ng) induced pressor response in rats to return to 50% of pretreatment level after a bolus injection of 3 microg. It counts as functional, organism-based. The gist of the method:
as §2

The species entered for assay [7] is Rattus norvegicus. The experiment in a line: Time course for AII (6 ng) induced pressor response in rats to return to 50% of pretreatment level after a bolus injection of 10 microg. In kind it is functional, organism-based. The procedure, abridged:
as §2

Assay [8] is filed under the species Rattus norvegicus. Put plainly: Time course for AII (6 ng) induced pressor response in rats to return to 50% of pretreatment level after a bolus injection of 30 microg. It counts as functional, organism-based. The procedure, abridged: as §2
The species entered for assay [9] is Rattus norvegicus. Put plainly: Time course for AII (6 ng) induced pressor response in rats to return to 50% of pretreatment level after a bolus injection of 100 microg. In kind it is functional, organism-based. The gist of the method: as §2
The species named for assay [10] is Oryctolagus cuniculus. The experiment in a line: In vitro antagonistic activity against angiotensin II was determined to produce 25% maximal response in rabbit aorta at a dose of 50 ng/mL.
Assay [11] is filed under the species Rattus norvegicus. The experiment in a line: In vitro agonistic activity against angiotensin II was determined to produce 25% maximal response in rat stomach at a dose of 10 ng/mL. It counts as functional.
The species entered for assay [12] is Rattus norvegicus. The experiment in a line: In vitro agonistic activity against angiotensin II was determined to produce 25% maximal response in rat stomach at a dose of 50 ng/mL. In kind it is functional.
Assay [13] is filed under the species Oryctolagus cuniculus. The experiment in a line: In vitro antagonistic activity against angiotensin II was determined to produce 25% maximal response in rabbit aorta at a dose of 10 ng/mL.
The species named for assay [14] is Rattus norvegicus. Put plainly: Antagonistic potency determined in rat stomach at 1 ng/mL expressed as dose ratio of AII to produce 25% of control maximal response. It counts as functional.
The species named for assay [15] is Rattus norvegicus. Put plainly: Dose required to produce( 25% maximal response) In vitro agonistic activity against angiotensin II in rat stomach. It counts as functional. The gist of the method:
as §1

For assay [16], the species on record is Oryctolagus cuniculus. The experiment in a line: Antagonistic potency determined in rabbit aorta at 1 ng/mL expressed as dose ratio of AII to produce 25% of control maximal response. In kind it is functional.
For assay [17], the species on record is Oryctolagus cuniculus. The experiment in a line: Antagonistic potency determined in rabbit aorta at 10 ng/mL expressed as dose ratio of AII to produce 25% of control maximal response. It counts as functional.
The species entered for assay [18] is Oryctolagus cuniculus. The experiment in a line: Dose required to produce(25% maximal response) In vitro agonistic activity against angiotensin II in rabbit aorta. It counts as functional. The procedure, abridged: as §1
The species entered for assay [19] is Rattus norvegicus. Put plainly: Antagonistic potency determined in rat stomach at 10 ng/mL expressed as dose ratio of AII to produce 25% of control maximal response. It counts as functional.
The species named for assay [20] is Rattus norvegicus. The experiment in a line: Time course for AII (6 ng) induced pressor response in rats to return to 50% of pretreatment level after a bolus injection of 50 microg. It counts as functional, organism-based. The procedure, abridged:
as §2

For assay [21], the species on record is Rattus norvegicus. Put plainly: Time course for AII (6 ng) induced pressor response in rats to return to 50% of pretreatment level after a bolus injection of 5 microg. It counts as functional, organism-based. The gist of the method: as §2

As for `CNCC(=O)N[C@@H](CCCN=C(N)N)C(=O)N[C@H](C(=O)N[C@@H](Cc1ccc(O)cc1)C(=O)N[C@H](C(=O)N[C@@H](Cc1c[nH]cn1)C(=O)N1CCC[C@H]1C(=O)N[C@@H](C(=O)O)C(C(F)(F)F)C(F)(F)F)C(C)C)C(C)C` [listing 1 of 3 here], the Kb in the assay listed under Oryctolagus cuniculus [1] and in the assay listed under Rattus norvegicus [2] was 7.94 nM in each case.
For H-DRVYVHPF-OH [[Val5] - ANGIOTENSIN II], the Activity in the assay listed under Rattus norvegicus [3] and in the assay filed under Oryctolagus cuniculus [4] was 100% in each case.
With `CNCC(=O)N[C@@H](CCCN=C(N)N)C(=O)N[C@H](C(=O)N[C@@H](Cc1ccc(O)cc1)C(=O)N[C@H](C(=O)N[C@@H](Cc1c[nH]cn1)C(=O)N1CCC[C@H]1C(=O)N[C@H](C(=O)O)C(C(F)(F)F)C(F)(F)F)C(C)C)C(C)C` [listing 1 of 3 here], the figures for the Kb in the assay listed under Oryctolagus cuniculus [1] and in the assay filed under Rattus norvegicus [2] were 0.832 nM and 0.851 nM, respectively.
Consider `CNCC(=O)N[C@@H](CCCN=C(N)N)C(=O)N[C@H](C(=O)N[C@@H](Cc1ccc(O)cc1)C(=O)N[C@H](C(=O)N[C@@H](Cc1c[nH]cn1)C(=O)N1CCC[C@H]1C(=O)N[C@@H](C(=O)O)C(C(F)(F)F)C(F)(F)F)C(C)C)C(C)C` [listing 2 of 3 here], for which the figures for the Recovery time in the assay listed under Rattus norvegicus [5], in the assay filed under Rattus norvegicus [6] and in the assay filed under Rattus norvegicus [7] were 12.5 min, 32.3 min and 60.1 min, respectively.
As to `CNCC(=O)N[C@@H](CCCNC(=N)N)C(=O)N[C@H](C(=O)N[C@@H](Cc1ccc(O)cc1)C(=O)N[C@H](C(=O)N[C@@H](Cc1cnc[nH]1)C(=O)N1CCC[C@H]1C(=O)N[C@@H](C)C(=O)O)C(C)C)C(C)C`, the Recovery time in the assay filed under Rattus norvegicus [8] was 13.7 min; in the assay filed under Rattus norvegicus [9], 18 min; in the assay listed under Rattus norvegicus [7] it was 11 min.
For the compound `CNCC(=O)N[C@@H](CCCN=C(N)N)C(=O)N[C@H](C(=O)N[C@@H](Cc1ccc(O)cc1)C(=O)N[C@H](C(=O)N[C@@H](Cc1c[nH]cn1)C(=O)N1CCC[C@H]1C(=O)N[C@@H](C(=O)O)C(C(F)(F)F)C(F)(F)F)C(C)C)C(C)C` [listing 3 of 3 here], the Activity in the assay listed under Rattus norvegicus [3] is 0.03%; in the assay listed under Oryctolagus cuniculus [4] it was 0%. The Dose ratio stood at 42 in the assay listed under Oryctolagus cuniculus [10] and 2.1 in the assay listed under Oryctolagus cuniculus [13]. In addition, the Potency in the assay listed under Rattus norvegicus [11] was determined as 2; in the assay filed under Rattus norvegicus [12], 4.1.
Turning to `CNCC(=O)N[C@@H](CCCN=C(N)N)C(=O)N[C@H](C(=O)N[C@@H](Cc1ccc(O)cc1)C(=O)N[C@H](C(=O)N[C@@H](Cc1c[nH]cn1)C(=O)N1CCC[C@H]1C(=O)N[C@H](C(=O)O)C(C(F)(F)F)C(F)(F)F)C(C)C)C(C)C` [listing 2 of 3 here], the Potency in the assay listed under Rattus norvegicus [14] stood at 2.2; in the assay filed under Oryctolagus cuniculus [16], 6.1; in the assay listed under Oryctolagus cuniculus [17] it was 294; in the assay listed under Rattus norvegicus [19], 51.7. Besides, the values for the Activity in the assay filed under Rattus norvegicus [15] and in the assay listed under Oryctolagus cuniculus [18] were 0.8% and 1.1%, respectively.
As to `CNCC(=O)N[C@@H](CCCN=C(N)N)C(=O)N[C@H](C(=O)N[C@@H](Cc1ccc(O)cc1)C(=O)N[C@H](C(=O)N[C@@H](Cc1c[nH]cn1)C(=O)N1CCC[C@H]1C(=O)N[C@@H](CC(C)C)C(=O)O)C(C)C)C(C)C`, the Kb in the assay listed under Oryctolagus cuniculus [1] is 1.95 nM; in the assay filed under Rattus norvegicus [2], 2.51 nM.
For `CNCC(=O)N[C@@H](CCCN=C(N)N)C(=O)N[C@H](C(=O)N[C@@H](Cc1ccc(O)cc1)C(=O)N[C@H](C(=O)N[C@@H](Cc1c[nH]cn1)C(=O)N1CCC[C@H]1C(=O)N[C@H](CC(C)C)C(=O)O)C(C)C)C(C)C`, the Recovery time in the assay filed under Rattus norvegicus [20] amounted to 37.6 min; in the assay filed under Rattus norvegicus [8], 34.5 min; in the assay listed under Rattus norvegicus [6], 13.5 min; in the assay listed under Rattus norvegicus [7] it was 23.6 min.
As for `CNCC(=O)N[C@@H](CCCN=C(N)N)C(=O)N[C@H](C(=O)N[C@@H](Cc1ccc(O)cc1)C(=O)N[C@H](C(=O)N[C@@H](Cc1c[nH]cn1)C(=O)N1CCC[C@H]1C(=O)N[C@H](C(=O)O)C(C(F)(F)F)C(F)(F)F)C(C)C)C(C)C` [listing 3 of 3 here], the Recovery time stood at 40.6 min in the assay listed under Rattus norvegicus [21], 5.8 min in the assay filed under Rattus norvegicus [5], 19 min in the assay listed under Rattus norvegicus [6] and 73.6 min in the assay listed under Rattus norvegicus [7].
